In PMC10786778 (Diabetes Therapy, 2023):
“Also recorded” adds a separate entry of the source. Read-outs that look alike come from different tables or passages of the source.

Legend:
[1] = Safety and tolerability; type: in vivo, human
In short: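 Safety in 48 T2DM patients given placebo or 10/25/50 mg tablets orally every 2 weeks for 12 weeks, then 2 weeks of safety follow-up. Monitoring covered adverse events, physical examination, blood and urine routine, biochemistry, amylase and lipase, vital signs, 12-lead ECG and hypoglycemic events. ADR incidence was tabulated per dose group and graded by severity.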

[2] = Plasma pharmacokinetics of HSK7653 after first and last oral dose; type: in vivo, human
[3] = tested on: QT interval; experiment: Plasma concentration QT analysis of single dose in healthy subjects; type: in vivo, human; details: dose of 25 mg or less every two weeks
[4] = tested on: HbA1c; experiment: HbA1c change in T2DM patients; type: in vivo, human
In short: (§1)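 48 Chinese adults with T2DM, untreated with hypoglycemic agents for 3 months, randomized double-blind to placebo or 10, 25 or 50 mg oral tablets. Dosing was once every 2 weeks for 12 weeks (six doses), with 240.0 mL water, fasted on days 1 and 29. Values were measured by each site's standard procedure, compared with baseline or placebo, and summarized descriptively (mean, SD, median, range).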

[5] = mass balance study; ref CTR20201559; cited from earlier work
[6] = tested on: glucagon; experiment: Plasma glucagon level; type: in vivo, human
[7] = tested on: fasting plasma glucose; experiment: Fasting plasma glucose in T2DM patients; type: in vivo, human
In short: as §1

[8] = tested on: glycosylated albumin (GA); experiment: Glycated albumin; type: in vivo, human
In short: as §1

[9] = tested on: C-peptide; experiment: Serum C-peptide level; type: in vivo, human
In short: as §1

[10] = tested on: QT interval; details: cited from earlier work
[11] = day 85, 50 mg, among 11 subjects

CS(=O)(=O)n1cc2c(n1)CN([C@@H]1C[C@H](N)[C@@H](c3cc(F)ccc3F)O[C@@H]1C(F)(F)F)C2 [HSK7653, (2R,3S,5R,6S)-2-(2,5-difluorophenyl)-5-[2-(methylsulfonyl)-2,6-dihydropyrrolo[3,4-c]pyrazol-5(4H)-yl]-6-(trifluoromethyl)-tetrahydro-2H-pyran-3-amine]
incidence of ADR ([1]; 10 mg dose group): 33.3% | incidence of TEAEs ([1]; 10 mg dose group): 58.3% | incidence of ADR ([1]; 25 mg dose group): 58.3% | incidence of TEAEs ([1]; 25 mg dose group): 91.7% | incidence of ADR ([1]; 50 mg dose group): 75.0% | incidence of TEAEs ([1]; 50 mg dose group): 83.3% | serious adverse events ([1]; 10–50 mg once every two weeks): no serious adverse events | ADR incidence: anemia ([1]; HSK7653 dose group total): 5.6% | ADR incidence: decreased T wave amplitude of ECG ([1]; HSK7653 dose group total): 5.6% | ADR incidence: dizziness ([1]; HSK7653 dose group total): 2.8% | ADR incidence: dyspepsia ([1]; HSK7653 dose group total): 11.1% | ADR incidence: electrocardiogram T wave abnormal ([1]; HSK7653 dose group total): 8.3% | ADR incidence: hyperbilirubinemia ([1]; HSK7653 dose group total): 5.6% | ADR incidence: hyperlipidemia ([1]; HSK7653 dose group total): 8.3% | ADR incidence: hypertriglyceridemia ([1]; HSK7653 dose group total): 11.1% | ADR incidence: increased blood bilirubin ([1]; HSK7653 dose group total): 5.6% | ADR incidence: positive urine red blood cells ([1]; HSK7653 dose group total): 5.6% | ADR incidence: upper respiratory tract infection ([1]; HSK7653 dose group total): 5.6% | ADR incidence: urinary tract infection ([1]; HSK7653 dose group total): 8.3% | ADR incidence: white blood cells urine positive ([1]; HSK7653 dose group total): 8.3% | ADR incidence: prolonged QT interval of ECG ([1]; HSK7653 dose group total (4/36)): 11.1% | tolerability ([1]; doses of 10–50 mg, Chinese T2DM subjects): well tolerated and safe | accumulation in vivo ([2]; 10–50 mg every two weeks): not accumulated in vivo; also recorded: did not accumulated in body | mean Rac_AUC ([2]; 10–50 mg every two weeks): 1.0–1.1 | mean Rac_Cmax ([2]; 10–50 mg every two weeks): 0.9–1.0 | Tmax ([2]; human, plasma, oral, 10 mg, Tmax, median (min, max), multiple (last dose)): 1 h | Cmax ([2]; human, plasma, oral, 25 mg, Cmax, mean ± SD (CV%), multiple (last dose)): 411 ng/mL | Tmax ([2]; human, plasma, oral, 25 mg, Tmax, median (min, max), single (first dose)): 2 h | Vd/F ([2]; human, plasma, po): 61.1 to 81.9 L | half-life ([2]; human, plasma, po): 64 to 87 h | Tmax ([2]; human, plasma, po, median Tmax, dose range 10–50 mg): 1 to 3 h | risk of prolongation of QT interval [3]: no significant risk of prolongation of QT interval | HbA1c, Mean ± SD ([4]; Day 43, 10 mg): 7.7 ± 0.4 | HbA1c, Mean ± SD ([4]; Day 43, 25 mg): 7.5 ± 0.6 | HbA1c, Mean ± SD ([4]; Day 43, 50 mg): 8.3 ± 1.0 | HbA1c, Mean ± SD ([4]; Day 85, 10 mg): 7.3 ± 0.3 | HbA1c, Mean ± SD ([4]; Day 85, 25 mg): 7.4 ± 0.7 | HbA1c, Mean ± SD ([4]; Day 85, 50 mg): 8.4 ± 1.1 | subjects with HbA1c decreased significantly [4, 11]: 5 subjects | subjects with HbA1c increased compared with baseline [4, 11]: 6 subjects | fecal excretion [5]: 7.4% | hepatic metabolism, metabolites in feces [5]: 5.7% | hepatic metabolism, metabolites in urine [5]: 9.7% | renal excretion [5]: 68.1% | glucagon level with increasing treatment time ([6]; 10 mg dose group, 90–180 min after meal): gradually decreased to below the level of the placebo group | glucagon level compared with the placebo group ([6]; 25 and 50 mg dose groups, during treatment): lower than the placebo group during treatment | fasting blood glucose lower than baseline by ([7]; day 43, 10 mg): 0.7 mmol/L | mean fasting blood glucose ([7]; day 43, 10 mg): 9.2 mmol/L | fasting blood glucose lower than baseline by ([7]; day 43, 25 mg): 0.5 mmol/L | mean fasting blood glucose ([7]; day 43, 25 mg): 8.1 mmol/L | fasting blood glucose increased from baseline by ([7]; day 43, 50 mg): 0.8 mmol/L | fasting blood glucose decreased compared with the baseline by ([7]; day 85, 10 mg): 0.7 mmol/L | mean fasting blood glucose ([7]; day 85, 10 mg): 9.2 mmol/L | fasting blood glucose decreased compared with the baseline by ([7]; day 85, 25 mg): 0.2 mmol/L | mean fasting blood glucose ([7]; day 85, 25 mg): 8.5 mmol/L | GA level lower than the baseline by ([8]; day 43, 10 mg): 2.3% | mean GA value ([8]; day 43, 10 mg): 21.2% | GA level lower than the baseline by ([8]; day 43, 25 mg): 0.8% | mean GA value ([8]; day 43, 25 mg): 21.0% | GA level higher than the baseline by ([8]; day 43, 50 mg): 0.4% | mean GA value ([8]; day 43, 50 mg): 23.6% | mean GA value ([8]; day 85, 10 mg): 20.0% | mean GA value ([8]; day 85, 25 mg): 20.5% | mean GA value ([8]; day 85, 50 mg): 24.2% | level of C-peptide with increasing treatment time ([9]; 10 mg dose group): gradually increased to a similar level as the placebo group | level of C-peptide compared with the placebo group ([9]; 25 and 50 mg dose groups): no significant change

Cc1cc(N2CCN([C@@H]3CN[C@H](C(=O)N4CCSC4)C3)CC2)n(-c2ccccc2)n1 [Teneligliptin]
effect on QT interval ([10]; only at 4 times the normal dose (160.0 mg/day)): significantly prolonged the QT interval

CC#CCn1c(N2CCC[C@@H](N)C2)nc2c1c(=O)n(Cc1nc(C)c3ccccc3n1)c(=O)n2C [linagliptin]
effect on QTc interval ([10]; doses of 5 and 100 mg, compared with placebo): did not increase the QTc interval

N[C@@H](CC(=O)N1CCn2c(nnc2C(F)(F)F)C1)Cc1cc(F)c(F)cc1F [sitagliptin]
effect on QTc interval ([10]; clinical dose 100 mg): does not correlate with an increase in QTc interval | effect on QT interval ([10]; super-therapeutic dose of 800 mg, clinical significance not significant): the QT interval is prolonged
